{"source": "ChEMBL document CHEMBL1141216", "about": "“Mono- or diphenylpyridazines connected to N-(2,4-difluorophenyl)-N'-heptylurea as acyl-CoA:cholesterol acyltransferase inhibitors” (J Med Chem, 2005)", "key": {"[1]": {"target": "T1, Sterol O-acyltransferase 1 (Rattus norvegicus) (UniProt O70536)", "T1 sequence (whole entry)": "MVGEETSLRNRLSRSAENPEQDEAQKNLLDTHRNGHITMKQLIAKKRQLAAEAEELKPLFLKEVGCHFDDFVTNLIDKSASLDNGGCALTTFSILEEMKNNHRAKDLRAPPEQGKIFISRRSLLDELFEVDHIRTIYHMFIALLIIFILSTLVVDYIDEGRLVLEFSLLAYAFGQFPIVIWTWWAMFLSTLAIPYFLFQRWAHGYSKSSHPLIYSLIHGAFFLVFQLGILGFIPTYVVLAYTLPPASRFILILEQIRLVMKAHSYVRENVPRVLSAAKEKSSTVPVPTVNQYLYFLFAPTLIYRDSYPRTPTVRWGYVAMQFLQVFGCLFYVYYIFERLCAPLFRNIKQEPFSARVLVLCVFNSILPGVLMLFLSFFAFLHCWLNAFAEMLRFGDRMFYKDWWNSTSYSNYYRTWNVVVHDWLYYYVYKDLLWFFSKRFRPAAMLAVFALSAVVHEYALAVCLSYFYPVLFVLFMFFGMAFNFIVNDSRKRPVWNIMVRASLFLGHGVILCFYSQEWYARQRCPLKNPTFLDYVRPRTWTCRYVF", "assay": "Inhibition of ACAT expressed in rat liver microsomes at 50 ug/ml", "settings": "Microsome", "procedure,_shortened": "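Rat liver microsomes were the enzyme source, assayed by a previously described method. Compounds were tested at 50 μg/mL, and the readout was % ACAT inhibition. Values are means of three experiments differing by less than 10%. GERI-BP001M served as reference.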"}, "[2]": {"target": "T2, Sterol O-acyltransferase 2 (Homo sapiens, UniProt O75908)", "T2 sequence (O75908 whole entry)": "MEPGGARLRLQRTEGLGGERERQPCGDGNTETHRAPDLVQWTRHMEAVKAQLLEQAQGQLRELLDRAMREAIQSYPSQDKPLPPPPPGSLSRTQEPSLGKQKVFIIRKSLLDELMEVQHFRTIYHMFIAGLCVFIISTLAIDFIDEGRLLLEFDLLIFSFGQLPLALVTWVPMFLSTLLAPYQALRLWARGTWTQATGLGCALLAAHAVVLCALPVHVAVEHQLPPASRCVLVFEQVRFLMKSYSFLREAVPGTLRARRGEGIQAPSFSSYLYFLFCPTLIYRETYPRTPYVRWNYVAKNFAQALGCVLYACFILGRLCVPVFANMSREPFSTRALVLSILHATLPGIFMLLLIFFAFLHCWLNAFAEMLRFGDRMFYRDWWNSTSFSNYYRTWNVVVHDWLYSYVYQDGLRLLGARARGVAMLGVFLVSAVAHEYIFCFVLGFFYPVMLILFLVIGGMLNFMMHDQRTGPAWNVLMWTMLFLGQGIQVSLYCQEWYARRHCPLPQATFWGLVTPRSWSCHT", "assay": "Inhibition of human ACAT2 expressed in Hi5 cells", "set-up": "species or system BTI-TN-5B1-4", "procedure,_shortened": "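Human ACAT-2 was expressed by baculovirus in Hi5 insect cells, and microsomal fractions of these cells were the enzyme source. Activity was measured by the Brecher and Chan method with slight modification.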"}, "[3]": {"target": "T3, Sterol O-acyltransferase 1 (Rattus norvegicus, UniProt O70536)", "T3 sequence (O70536 whole entry)": "T1 sequence (whole entry)", "assay": "Inhibition of ACAT expressed in rat liver microsomes", "set-up": "species or system Microsome"}, "[4]": {"target": "T4, Sterol O-acyltransferase 1 (Homo sapiens, UniProt P35610)", "T4 sequence (P35610 whole entry)": "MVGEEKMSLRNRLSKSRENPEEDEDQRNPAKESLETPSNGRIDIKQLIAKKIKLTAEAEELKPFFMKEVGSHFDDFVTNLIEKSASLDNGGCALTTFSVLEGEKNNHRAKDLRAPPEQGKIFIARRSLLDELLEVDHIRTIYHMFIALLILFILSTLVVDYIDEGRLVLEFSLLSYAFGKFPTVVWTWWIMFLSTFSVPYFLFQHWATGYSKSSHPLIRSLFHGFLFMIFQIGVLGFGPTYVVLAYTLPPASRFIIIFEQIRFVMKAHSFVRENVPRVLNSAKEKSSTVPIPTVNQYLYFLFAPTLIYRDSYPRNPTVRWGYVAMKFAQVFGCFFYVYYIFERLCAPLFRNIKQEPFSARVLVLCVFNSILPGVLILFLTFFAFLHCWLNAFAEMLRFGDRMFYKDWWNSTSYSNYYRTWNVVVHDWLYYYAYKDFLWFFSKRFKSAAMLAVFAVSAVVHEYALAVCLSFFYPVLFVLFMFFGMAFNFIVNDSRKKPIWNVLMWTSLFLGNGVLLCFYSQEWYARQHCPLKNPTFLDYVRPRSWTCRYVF", "assay": "Inhibition of human ACAT1 expressed in Hi5 cells", "set-up": "species or system BTI-TN-5B1-4"}}, "data": [{"smiles": "CCCCCCCN(CCCCCS(=O)(=O)c1ccc(-c2ccccc2)nn1)C(=O)Nc1ccc(F)cc1F", "values": [{"measurement": "inhibition", "setting": "[1]", "result": 43, "unit": "%"}]}, {"smiles": "CCCCCCCN(CCCCC[S+]([O-])c1ccc(-c2ccccc2)nn1)C(=O)Nc1ccc(F)cc1F", "note": "(centres undefined)", "values": [{"measurement": "inhibition", "setting": "[1]", "result": 55, "unit": "%"}]}, {"smiles": "CCCCCCCN(CCCCCNc1cc(-c2ccccc2)c(-c2ccccc2)nn1)C(=O)Nc1ccc(F)cc1F", "values": [{"measurement": "IC50", "setting": "[2]", "result": 1740, "unit": "nM"}, {"measurement": "IC50", "setting": "[3]", "result": 2320, "unit": "nM"}, {"measurement": "inhibition", "setting": "[1]", "result": 87, "unit": "%"}]}, {"smiles": "CCCCCCCN(CCCCC[S+]([O-])c1cc(-c2ccccc2)cnn1)C(=O)Nc1ccc(F)cc1F", "note": "(centres undefined)", "values": [{"measurement": "inhibition", "setting": "[1]", "result": 62, "unit": "%"}]}, {"smiles": "CCCCCCCN(CCCCCS(=O)(=O)c1cc(-c2ccccc2)cnn1)C(=O)Nc1ccc(F)cc1F", "values": [{"measurement": "inhibition", "setting": "[1]", "result": 67, "unit": "%"}]}, {"smiles": "CCCCCCCN(CCCCC[S+]([O-])c1cc(-c2ccccc2)c(-c2ccccc2)nn1)C(=O)Nc1ccc(F)cc1F", "note": "(centres undefined)", "values": [{"measurement": "inhibition", "setting": "[1]", "result": 65, "unit": "%"}]}, {"smiles": "CCCCCCCN(CCCCCSc1cc(-c2ccccc2)c(-c2ccccc2)nn1)C(=O)Nc1ccc(F)cc1F", "values": [{"measurement": "inhibition", "setting": "[1]", "result": 75, "unit": "%"}]}, {"smiles": "CCCCCCCN(CCCCCNc1cc(-c2ccccc2)cnn1)C(=O)Nc1ccc(F)cc1F", "values": [{"measurement": "IC50", "setting": "[2]", "result": 101000, "unit": "nM"}, {"measurement": "IC50", "setting": "[3]", "result": 36400, "unit": "nM"}, {"measurement": "inhibition", "setting": "[1]", "result": 46, "unit": "%"}]}, {"smiles": "CCCCCCCN(CCCCCSc1cc(-c2ccccc2)cnn1)C(=O)Nc1ccc(F)cc1F", "values": [{"measurement": "inhibition", "setting": "[1]", "result": 75, "unit": "%"}]}, {"smiles": "CCCCCCCN(CCCCCS(=O)(=O)c1cc(-c2ccccc2)c(-c2ccccc2)nn1)C(=O)Nc1ccc(F)cc1F", "values": [{"measurement": "inhibition", "setting": "[1]", "result": 70, "unit": "%"}]}, {"smiles": "CCCCCCCN(CCCCCSc1ccc(-c2ccccc2)nn1)C(=O)Nc1ccc(F)cc1F", "values": [{"measurement": "inhibition", "setting": "[1]", "result": 44, "unit": "%"}]}, {"smiles": "CCCCCCCN(CCCCCNc1ccc(-c2ccccc2)nn1)C(=O)Nc1ccc(F)cc1F", "values": [{"measurement": "IC50", "setting": "[2]", "result": 2070, "unit": "nM"}, {"measurement": "IC50", "setting": "[3]", "result": 1210, "unit": "nM"}, {"measurement": "IC50", "setting": "[4]", "result": 5340, "unit": "nM"}, {"measurement": "inhibition", "setting": "[1]", "result": 89, "unit": "%"}]}]}
